M1 ag parental = counter-screen for M1 agonists: effect in parental CHO-K1 cells; Fluo-8 calcium fluorescence; scaled to maximal ATP response, vehicle zero; activation, % at 3 µM; hit rate 0.48% among 360,000; AID 602248, 2012; in the data active means activation above about 15%;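 further: untransfected CHO-K1 host cells lacking M1 receptor as counterscreen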
M1 PAM parental = nonselective calcium activators in parental CHO-K1 cells, primary screen, counter-screen for M1 PAM project, cell-based, Fluo-8 calcium fluorescence, full deck, 1536-well; ATP EC20; 0% at ATP EC20, 100% at ATP max; activation, % at 3 µM; hit rate 0.02% among 360,000; AID 602247, 2012;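 active means activation above the run cutoff, the mean activation of all test compounds plus 3 SD, cut at about 40% in these data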;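 further: peak over basal fluorescence ratio in a 140 s read after ATP addition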
M5 PAM = human M5 muscarinic receptor positive allosteric modulators, primary screen, CHO-K1 cells, Fluo-8 calcium fluorescence. Muscarinic acetylcholine receptor M5 (Homo sapiens), P08912. CHO-K1 hM5, ACh EC20 PAM; 0% = ACh EC20, 100% = ACh EC100. activation, % at 3 µM. hit rate 0.3% among 360,000. AID 624038, 2012;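 active means activation above the run cutoff, the mean activation of all test compounds plus 3 SD, cut at about 18% in these data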
Target sequence (P08912 whole entry, looked up): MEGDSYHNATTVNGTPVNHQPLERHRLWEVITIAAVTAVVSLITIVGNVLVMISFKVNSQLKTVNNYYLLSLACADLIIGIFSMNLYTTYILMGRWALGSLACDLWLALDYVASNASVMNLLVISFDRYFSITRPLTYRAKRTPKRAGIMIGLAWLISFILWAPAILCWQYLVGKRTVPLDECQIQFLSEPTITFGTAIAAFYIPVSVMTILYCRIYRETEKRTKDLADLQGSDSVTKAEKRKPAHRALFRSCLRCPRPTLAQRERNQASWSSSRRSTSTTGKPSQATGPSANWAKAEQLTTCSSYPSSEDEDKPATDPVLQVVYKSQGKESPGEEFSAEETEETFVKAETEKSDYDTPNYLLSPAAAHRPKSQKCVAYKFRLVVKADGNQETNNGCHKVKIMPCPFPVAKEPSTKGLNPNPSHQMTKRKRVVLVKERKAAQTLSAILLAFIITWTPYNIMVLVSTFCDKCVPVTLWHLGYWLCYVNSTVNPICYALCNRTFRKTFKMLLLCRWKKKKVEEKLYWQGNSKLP
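Measured by: Fluo-8 calcium fluorescence; material: human M5 receptor in CHO-K1 cells; schedule: Post-acetylcholine fluorescence recording 140 s; benchmarks: low control EC20 acetylcholine (0%), high control EC100 acetylcholine (100%); read-out: Max/basal fluorescence ratio as % of EC20–EC100 ACh window; compound: single dose, 3 µM nominal final test concentration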
CHRM5 agonist = human M5 muscarinic receptor agonists, primary screen, CHO-K1 cells, Fluo-8 calcium fluorescence. Muscarinic acetylcholine receptor M5 (Homo sapiens), P08912. CHO-K1 hM5 cells; 0% DMSO wells, 100% maximal acetylcholine response. activation, % at 3 µM. hit rate 0.19% among 360,000;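 active means activation above the run's mean over test compounds plus 3 SD, cut at about 23% in these data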;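 further: signal is peak over basal fluorescence ratio across the kinetic read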
M5 antag = human M5 muscarinic receptor antagonists, primary screen, CHO cells, Fluo-8 calcium fluorescence. CHO-hM5 cells, ACh EC80. hit rate 0.59% among 360,000. inhibition, % at 3 µM;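 active means inhibition above a per-plate cutoff, the mean of that plate's test compounds plus 3 SD, cut at about 27% in these data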;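 further: 0% = acetylcholine EC80 with DMSO and 100% = DMSO without agonist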
CHO-K1 Ca antag = M1 antagonist counterscreen hit in parental CHO-K1 cells; hit rate 0.6% among 360,000; ATP-induced calcium, Fluo-8 fluorescence; inhibition, % at 3 µM; AID 602250;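 active means inhibition above a per-plate cutoff, the plate's mean sample inhibition plus 3 SD, cut at about 24% in these data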;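 further: 0% = DMSO plus EC80 ATP and 100% = DMSO alone without ATP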
* = called active by the depositor. Most compounds without a hit are left out; they make up all but 1.7% or so of the library.

SMILES | M1 ag parental | M1 PAM parental | M5 PAM | CHRM5 agonist | M5 antag | CHO-K1 Ca antag
C[N+]1(C)C2CCC1CC(OC(=O)C(CO)c1ccccc1)C2 (configuration not stated) | 0 | -6 | -16 | -10 | 99* | -7
CN1CN=C(N[N+](=O)[O-])N(Cc2ccco2)C1 | 1 | 23 | 4 | -2 | -3 | -9
CC1(C)CN=C(Nc2ccc(F)c(Cl)c2)S1 | 30* | 11 | -1 | 15 | 3 | -14
CC(C)C[C@@H]1COc2cccc(N3CCN(C)CC3)c2S(=O)(=O)N1 | 1 | 14 | -22 | -7 | 99* | -24
COc1ccc(S(=O)(=O)N2CC3CC(C2)c2cccc(=O)n2C3)cc1 (configuration not stated) | 0 | 11 | 1 | -5 | 4 | 4
N[C@@H](Cc1ccccc1)C(=O)N1C[C@H]2C[C@@H](C1)c1cccc(=O)n1C2 | -1 | -4 | -17 | -3 | 6 | 16
Cc1nc2ccccc2c(=O)n1/N=C/c1cc(Br)cc(Br)c1O | 2 | 15 | 5 | 5 | 2 | -10
O=C(NC1(C(F)(F)F)Oc2ccc(Cl)cc2O1)N1CCC2(CC1)OCCO2 (configuration not stated) | 1 | 16 | 6 | -5 | -3 | -8
COc1ccc(C(=O)OC2C[C@H]3CC[C@H](C2)N3C)cc1OC (some centres not stated) | 0 | -1 | -3 | 0 | 4 | -3
CCN1CCN(Cc2ccc(C)cc2)CC1 | 0 | 10 | -1 | -1 | -4 | -7
COc1ccccc1N1CCN(CCc2c[nH]c3cc4c(cc23)OCO4)CC1 | 0 | -7 | -2 | -4 | 6 | -13
NC(Cc1ccccc1)c1nn[nH]n1 (configuration not stated) | 0 | -9 | -11 | -2 | 30* | -6
Cc1cccc(-n2c(O)c(/C=C/C=Nc3ccccc3)c(=O)[nH]c2=O)c1 | 11 | 4 | 2 | 8 | 4 | 10
O=C1OCCC1C(=O)c1ccccc1 (configuration not stated) | 0 | -13 | -1 | 1 | 4 | 16
CN1Cc2cnnn2-c2ccccc2C1C#N (configuration not stated) | 0 | -11 | 11 | 2 | -7 | 8
CCC(C)NC(=O)c1c(N)n(Cc2ccc3c(c2)OCO3)c2nc3ccccc3nc12 (configuration not stated) | 2 | 25 | 19* | 9 | -5 | -12
CC(=O)Nc1cc([As](=O)(O)O)ccc1O | 0 | 6 | -13 | 27* | 13 | -11
c1ccc2c(c1)CN(Cc1ccc3c(c1)OCO3)Cc1cnnn1-2 | 0 | 0 | -1 | -2 | 2 | 27*
CCCC(CCC)C(=O)OC[N+](C)(C)CCOC(=O)C(O)(c1ccccc1)C1CCCC1 (configuration not stated) | 0 | 3 | -19 | -11 | 99* | 0
O=C(N/N=C/C1C(=O)NC(=S)N(c2ccccc2)C1=O)c1cc(Br)c(O)c(Br)c1 (configuration not stated) | 2 | -11 | -19 | 1 | 30* | 4
O=[N+]([O-])NC1=NCN(Cc2ccco2)CN1Cc1ccco1 | 0 | 7 | 19* | 1 | -5 | -8
CN1CCN(CCC(C#N)(c2ccccc2)c2ccccc2)CC1 | 1 | 10 | -49 | -14 | 50* | 3
Cc1cccc(CNCCc2c[nH]c3ccccc23)c1 | 23* | 20 | 0 | 0 | 5 | -6
Cc1cccc(C)c1-n1nnnc1C(c1ccccc1OC(F)(F)F)N1CCC(n2c(=O)[nH]c3ccccc32)CC1 (configuration not stated) | 0 | -10 | 12 | 0 | 1 | -1
CCCCCc1nc2c(c(=O)c3ccccc3n2C)c(=O)n1C1CCCCCC1 | 21* | 24 | 2 | 3 | 1 | -10
SMILES | M1 ag parental | M1 PAM parental | M5 PAM | CHRM5 agonist | M5 antag | CHO-K1 Ca antag
COc1cc(CNCCc2c[nH]c3ccccc23)cc(OC)c1 | 2 | -1 | -3 | 5 | 15 | 25*
O=C1N(c2ccc(Cl)cc2)C(c2cccnc2)N2CCCN12 (configuration not stated) | 4 | 10 | -10 | 6 | 12 | -3
Cn1nnc(CC[N+](C)(C)C)n1 | 15* | -1 | -28 | 76* | 65* | 11
Cn1c(O)c(/C=C/C=Nc2ccccc2)c(=O)n(C)c1=S | 28* | 7 | -7 | 14 | 14 | 14
CN(C)C1C(=O)C(C(N)=O)=C(O)C2(O)C(=O)C3=C(O)c4c(O)cccc4C(C)(O)C3CC12 (configuration not stated) | 0 | -12 | -2 | 4 | 0 | 28*
O=C(Cc1ccccc1)N1CCN(Cc2ccc(Cl)cc2)CC1 | 2 | 15 | 22* | 1 | -27 | -1
C[N+](C)(C)CC(=O)Nc1ccc(Cl)cc1C(=O)c1ccccc1 | 0 | 31 | 1 | -8 | 4 | -13
CC(=O)c1cn(Cc2ccc(C#N)cc2)c2ccccc12 | 2 | 8 | -16 | -2 | 42* | 3
O=c1[nH]c(O)c(C=Nc2ccc(Cl)c(C(F)(F)F)c2)c(=O)[nH]1 | 1 | 6 | -34 | -25 | 38* | -7
CC(Cc1ccccc1Sc1ccccc1O)N(C)C (configuration not stated) | 2 | 7 | -22 | -3 | 99* | 5
c1ccc(CN2Cc3ccccc3-n3nncc3C2)cc1 | 1 | 17 | 0 | 2 | 5 | -6
COc1ccc(CNC(=O)C(NC(C)=O)C(C)C)cc1OC (configuration not stated) | 1 | -1 | 3 | 3 | 4 | -22
CC(C)Oc1cccc(C(=O)C2CCCN(Cc3ccon3)C2)c1 (configuration not stated) | 19* | -4 | 1 | 0 | 4 | -4
Cc1cc2c(C(C)C)c(O)c(O)c(C=O)c2c(O)c1-c1c(C)cc2c(C(C)C)c(O)c(O)c(C=O)c2c1O | 2 | 17 | -6 | -1 | -2 | -4
CCCCn1c(O)c(C(C)=Nc2ccc3c(c2)CCC3)c(=O)[nH]c1=O | 0 | -28 | 1 | 3 | 2 | 12
Clc1ccc(OCC#CCN2CCCC2)cc1 | 1 | 10 | -17 | -10 | 31* | -9
Cc1ccc2[nH]c(=S)n(-c3cccnc3)c(=O)c2c1 | 1 | 10 | 4 | 2 | -9 | -8

Screening data as filed in PubChem BioAssay.
